Laboratory results as given in PubChem BioAssay.
Activity calls are given as the source filed them.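 How the source made its calls, unless noted: active means a full or partial loss of lipid-probe fluorescence in the fish gall bladder, intestine or both, judged by eye; inactive means no fluorescence loss, or compound toxic to the fish.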

How the values were obtained:
[1] = inhibitors of TNFa-induced NFkB p65 translocation, primary screen, imaging, HUVEC, MLSMR starter and 10KST1 sets (AID 438;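 active means inhibition above 20% together with a positive visual image hit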;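 further: compound added about 3h40 before a 20 min TNFalpha stimulation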;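 on inhibition: signal is the nuclear over cytoplasmic p65 intensity ratio per well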); conditions: HUVEC TNFa-induced p65 nuclear translocation; cell count: measured here: nuclei count (cytotoxicity indicator), at 2.08 µM; inhibition: at 2 µM, stronger effect = higher value, 0% TNFa-plus-vehicle, 100% no-TNFa wells
[2] = inhibitors of E-selectin induction by TNFa, primary screen, imaging, HUVEC, immunofluorescence, MLSMR starter and 10KST1 sets (AID 487;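 active means visually confirmed hit in the image check and inhibition above 20%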;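 on inhibition: signal is fraction of cell area covered by stained E-selectin grains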;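 on nuclei count: 100% = median nuclei count of all wells on the same plate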); conditions: HUVEC TNFalpha-induced E-selectin immunofluorescence imaging, at 2 µM; inhibition: stronger effect = higher value; nuclei count: measured here: cell number, toxicity
[3] = DUSP6 inhibitors restoring Erk phosphorylation by chemical complementation, primary imaging in DUSP6-transfected HeLa (AID 609;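 active means compounds giving at least 50% inhibition in the cell-based MKP-3 phosphatase rescue imaging test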;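 on inhibition: phospho-Erk level distribution per well compared with pooled transfected vehicle control wells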); conditions: HeLa MKP-3 transfected, phospho-Erk imaging KS statistic, at 10 µM, cells stimulated with TPA for 15 min
[4] = molecular target: Dual specificity protein phosphatase 6 (Homo sapiens) (UniProt Q16828); test: as above; conditions: HeLa MKP-3 transfected, phospho-Erk imaging KS statistic; at 10 µM; stronger effect = higher value; cells stimulated with TPA for 15 min
[5] = molecular target: Voltage-gated potassium channel subunit beta-2 (Rattus norvegicus) (UniProt P62483); test: KvBeta enzyme negative modulators, primary screen, biochemical, NADPH fluorescence (AID 622;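 active means fluorescence slope higher than the sample average by over 3 SD, cut at about -0.22 in these data, passing the limit was not always enough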;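 further: slope of raw intensity against log time taken from 70 to 1610 s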); conditions: recombinant KvBeta, 4-cyanobenzaldehyde reduction, at 10 µM, stronger effect = higher value
[6] = molecular target: Voltage-gated potassium channel subunit beta-2 (Rattus norvegicus) (UniProt P62483); test: KvBeta positive modulators, primary screen, biochemical, NADPH fluorescence (AID 623;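 active means NADPH fluorescence slope more negative than the mean of all samples by about 3 SD, 99.7% confidence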;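 further: fluorescence intensity change per second fitted from 20 to 320 s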); conditions: Recombinant KvBeta, NADPH fluorescence decrease slope, 10 min; at 10 µM; stronger effect = lower value
[7] = molecular target: Alpha-2C adrenergic receptor (Homo sapiens) (UniProt P18825); test: modulators of alpha2C/GIRK thallium flux, primary screen, cell-based, HEK293 alpha2C/GIRK1/2 (AID 624;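 active means fluorescence slope after compound addition differing from the mean of all screened samples at 99.7% confidence, in either direction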;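 further: slope of fluorescence ratio to pre-addition baseline per second over 15 to 24 s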); conditions: thallium flux BTC fluorescence, at 10 µM, actives lie on both sides
[8] = inhibitors of larval lipid processing in zebrafish, primary screen, whole organism, PED6 fluorescence, gall bladder and intestine (AID 686); conditions: Zebrafish larvae PED6 lipid processing, fluorescence scoring; screened at 20 µM (by protocol);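 further: larvae 5 to 7 days old with five fish per well; signal comes from phospholipase A2 cleavage of quenched PED6 carried via bile; overnight exposure to compound and PED6 before scoring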
Outline: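 Doses: 20 µM single dose. Test system: live zebrafish larvae aged 5-7 days, whole organism. Quantity: five larvae per well. Measured by: By-eye fluorescence microscopy. Reagent: ingested quenched lipid PED6 at 100 nM. Read-out: visual per-well fluorescence inhibition score. Times: overnight exposure of larvae to compound plus PED6.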

[9] = inhibitors of Chlamydomonas gravitaxis, primary screen, whole organism, Chlamydomonas reinhardtii, WT vs cilia-less mutant, absorbance, 96-well (AID 463189;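 active means inhibition at or above 50% relative to wild type and mutant plate controls; inactive means inhibition below 50%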;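 further: 0% = wild type cc124 cells in DMSO and 100% = ciliumless bld1 mutant cells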); conditions: OD600 absorbance, 2 days, at 10 µM, stronger effect = higher value
[10] = measured here: cell density z-score
[11] = measured here: nuclear c-Myc green intensity z-score
[12] = measured here: nuclear pErk red intensity z-score, stronger effect = higher value

Sequence of Alpha-2C adrenergic receptor (Homo sapiens) (P18825 whole entry, looked up): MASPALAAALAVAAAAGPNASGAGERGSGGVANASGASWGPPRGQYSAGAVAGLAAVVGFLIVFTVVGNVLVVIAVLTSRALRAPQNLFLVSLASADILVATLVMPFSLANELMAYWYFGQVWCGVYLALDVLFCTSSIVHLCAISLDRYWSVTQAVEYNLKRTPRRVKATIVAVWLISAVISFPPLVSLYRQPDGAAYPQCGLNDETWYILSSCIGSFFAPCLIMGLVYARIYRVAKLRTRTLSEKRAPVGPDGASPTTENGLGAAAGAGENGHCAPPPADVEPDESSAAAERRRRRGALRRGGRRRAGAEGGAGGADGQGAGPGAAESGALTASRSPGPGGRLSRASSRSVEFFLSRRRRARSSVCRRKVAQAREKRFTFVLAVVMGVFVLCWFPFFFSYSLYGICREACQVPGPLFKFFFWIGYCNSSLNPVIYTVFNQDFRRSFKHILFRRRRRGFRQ
Sequence of Voltage-gated potassium channel subunit beta-2 (Rattus norvegicus) (P62483 whole entry, looked up): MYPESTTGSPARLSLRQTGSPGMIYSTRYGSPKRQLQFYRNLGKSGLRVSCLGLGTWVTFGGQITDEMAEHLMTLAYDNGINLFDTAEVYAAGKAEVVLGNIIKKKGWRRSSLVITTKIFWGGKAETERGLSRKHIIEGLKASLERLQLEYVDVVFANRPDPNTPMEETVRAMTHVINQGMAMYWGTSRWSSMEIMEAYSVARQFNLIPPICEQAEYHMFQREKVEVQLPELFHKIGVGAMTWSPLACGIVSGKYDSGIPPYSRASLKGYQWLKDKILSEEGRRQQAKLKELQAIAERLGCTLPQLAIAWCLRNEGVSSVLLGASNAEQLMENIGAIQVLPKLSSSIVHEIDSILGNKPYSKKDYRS
Sequence of Dual specificity protein phosphatase 6 (Homo sapiens) (Q16828 whole entry, looked up): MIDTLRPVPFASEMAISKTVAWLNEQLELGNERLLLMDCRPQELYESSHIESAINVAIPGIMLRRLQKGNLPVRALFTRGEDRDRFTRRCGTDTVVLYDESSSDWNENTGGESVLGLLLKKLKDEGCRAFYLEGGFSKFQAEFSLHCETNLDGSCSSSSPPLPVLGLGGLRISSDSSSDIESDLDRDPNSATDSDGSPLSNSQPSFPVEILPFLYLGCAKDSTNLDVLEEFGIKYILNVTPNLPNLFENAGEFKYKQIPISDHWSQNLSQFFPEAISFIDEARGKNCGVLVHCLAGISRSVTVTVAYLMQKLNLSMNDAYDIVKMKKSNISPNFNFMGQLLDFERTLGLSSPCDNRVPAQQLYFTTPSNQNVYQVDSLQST

| Compound | cell count [1] | inhibition [1] | inhibition [2] | nuclei count [2] | z-score [3, 10] | z-score [3, 11] | z-score [3, 12] | inhibition [4] | fluorescence slope [5] | NADPH fluorescence slope [6] | slope [7] | outcome [8] | inhibition [9] |
| --- | --- | --- | --- | --- | --- | --- | --- | --- | --- | --- | --- | --- | --- |
| C=CCn1c(=S)[nH]c2ccccc2c1=O | 649 | 1.8% (inactive) | -30.6% (inactive) | 130% | -0.515 | 0.859 | 0.00467 | 5.57% (inactive) | -0.46 (inactive) | -0.000371 (inactive) | 0.00865 (inactive) | inactive | -14.1% (inactive) |
| CSc1nnc2n(C3CCCCC3)c(=O)c3c4c(sc3n12)CCCC4 | 609 | -10.6% (inactive) | -12.8% (inactive) | 111% | -0.921 | -0.992 | -0.882 | -2.07% (inactive) | -0.502 (inactive) | -0.000304 (inactive) | 0.0054 (inactive) | inactive | -18.3% (inactive) |
| CCN(CC)CCCn1c(C)cc2c(c1=O)C(c1ccc(OC)c(OC)c1OC)C(C#N)=C(N)O2 (stereo unspecified) | 439 | 13.1% (inactive) | -23% (inactive) | 134% | -1.55 | -0.016 | 0.949 | 2.46% (inactive) | -0.389 (inactive) | -3.6e-05 (inactive) | 0.0068 (inactive) | inactive | -3.45% (inactive) |
| CCN(CC)CCCn1c(C)cc2c(c1=O)C(c1ccccc1)C(C#N)=C(N)O2 (stereo unspecified) | 417 | 11.8% (inactive) | -54.2% (inactive) | 140% | -0.637 | 0.212 | 1.28 | 0.671% (inactive) | -0.395 (inactive) | -3.1e-05 (inactive) | 0.0067 (inactive) | inactive | -1.93% (inactive) |
| COC(=O)c1c(NC(=O)c2nn(C)cc2Cl)sc2c1CCCC2 | 650 | 4.5% (inactive) | -19.9% (inactive) | 179% | -0.637 | -1.15 | 1.29 | 2.46% (inactive) | -0.389 (inactive) | -3.5e-05 (inactive) | 0.00842 (inactive) | inactive | 23.3% (inactive) |
| N#Cc1c(SCC(N)=O)nsc1SCc1ccc(Cl)cc1 | 633 | -17.9% (inactive) | -60.5% (inactive) | 148% | 0.999 | -1.2 | -0.0749 | 17.7% (inactive) | -0.406 (inactive) | -1.2e-05 (inactive) | 0.00612 (inactive) | inactive | 26.4% (inactive) |
| CCOC(=O)C(C)Oc1nc(Oc2ccccc2)nc(N(C)C)n1 (stereo unspecified) | 645 | -4.1% (inactive) | -25.5% (inactive) | 183% | 0.393 | -0.772 | 1.44 | -7.79% (inactive) | -0.497 (inactive) | -5.5e-05 (inactive) | 0.00486 (inactive) | inactive | -18.7% (inactive) |
| Cc1ccc(C#N)c(SCc2cc3c(cc2Cl)OCO3)n1 | 538 | -31.1% (inactive) | -76.1% (inactive) | 159% | -0.24 | -0.891 | -0.243 | -2.47% (inactive) | -0.515 (inactive) | -6.3e-05 (inactive) | 0.00686 (inactive) | inactive | 28.8% (inactive) |
| COc1ccc(C(=O)c2sc(NC(C)C)nc2N)cc1OC | 327 | -12.2% (inactive) | -16.7% (inactive) | 105% | -0.265 | 0.429 | -0.628 | -11.9% (inactive) | -0.458 (inactive) | -6.7e-06 (inactive) | 0.0049 (inactive) | inactive | -3.2% (inactive) |
| CCn1c(-c2ccco2)n[nH]c1=S | 428 | -12.3% (inactive) | -47.8% (inactive) | 92.3% | 0.73 | 0.522 | -1.57 | 22.3% (inactive) | -0.542 (inactive) | -2.6e-05 (inactive) | 0.00489 (inactive) | inactive | 19.9% (inactive) |
| CCCSc1nnc2n(-c3ccccc3OC)c(=O)c3c4c(sc3n12)CCC4 | 523 | -14.8% (inactive) | -63.5% (inactive) | 171% | 1.08 | -1.06 | -0.347 | 7.73% (inactive) | -0.358 (inactive) | -3.5e-05 (inactive) | 0.00552 (inactive) | inactive | 11.2% (inactive) |
| N#Cc1ccc(-c2ccco2)nc1SCC(=O)c1ccc(Cl)cc1 | 431 | 0% (inactive) | -80.7% (inactive) | 138% | -1.49 | -0.417 | 1.23 | 7.83% (inactive) | -0.288 (inactive) | -2.9e-05 (inactive) | 0.00718 (inactive) | inactive | -1.61% (inactive) |
| COCCCn1c2nc3ccccc3nc2c2c(=O)n(CC3CCCO3)cnc21 (stereo unspecified) | 561 | -24.2% (inactive) | -93.6% (inactive) | 148% | 0.117 | -0.113 | -0.0537 | 2.92% (inactive) | -0.368 (inactive) | -1.9e-05 (inactive) | 0.00353 (inactive) | inactive | 9.15% (inactive) |
| C/C=C/c1ccccc1OCc1ccc(C(=O)O)o1 | 540 | -2.1% (inactive) | 9.9% (inactive) | 98.3% | -2.68 | 0.479 | 0.66 | 0.671% (inactive) | -0.571 (inactive) | -6.2e-05 (inactive) | 0.00529 (inactive) | inactive | -4.22% (inactive) |
| C1CCCN(CCCCN2CCCCCC2)CC1 | 575 | -1.5% (inactive) | -211% (inactive) | 129% | -2.5 | 1.44 | -0.0614 | -5.89% (inactive) | -0.456 (inactive) | -0.000347 (inactive) | 0.00726 (inactive) | inactive | -11.5% (inactive) |
| COc1ccc(CNC(=O)c2c(C)cc(=O)oc2C)cc1OC | 446 | 1.8% (inactive) | -121% (inactive) | 167% | 0.057 | 0.328 | 1.22 | -1.12% (inactive) | -0.427 (inactive) | -4.8e-05 (inactive) | 0.00518 (inactive) | inactive | -7.01% (inactive) |
| CCc1cccc(C)c1N(C(=O)Cn1c(=O)[nH]c2ccccc21)C(C)COC (stereo unspecified) | 362 | -2.1% (inactive) | -33.7% (inactive) | 97% | 0.81 | -0.372 | 0.826 | 5.57% (inactive) | -0.546 (inactive) | -4.3e-07 (inactive) | 0.00687 (inactive) | inactive | 32.6% (inactive) |
| N#CC(C(=O)NC1CC1)c1nc2ccccc2nc1N1CCN(C/C=C/c2ccccc2)CC1 (stereo unspecified) | 507 | -4.6% (inactive) | -99.8% (inactive) | 164% | -0.376 | 0.378 | 1.69 | 2.46% (inactive) | -0.304 (inactive) | -1.2e-05 (inactive) | -0.000245 (inactive) | inactive | 26.9% (inactive) |
| CC(C)Cc1nc(N2CCN(C(=O)C(C)C)CC2)c(C#N)c2c1CCC2 | 541 | 1% (inactive) | -148% (inactive) | 141% | -1.27 | 0.114 | 1.85 | -3.5% (inactive) | -0.499 (inactive) | -3.3e-05 (inactive) | 0.00462 (inactive) | inactive | 5.12% (inactive) |
| CC(=NC1CCCC1)c1c(C)[nH]n(-c2nc3ccccc3s2)c1=O | 573 | 3.4% (inactive) | 54.6% (inactive) | 142% | 0.859 | 0.776 | -1.4 | -1.12% (inactive) | -0.469 (inactive) | -0.000261 (inactive) | 0.00463 (inactive) | inactive | 6.63% (inactive) |
| COc1cccc(/C(O)=C2/C(=O)C(=O)N(CCCN(C)C)C2c2cccc(Cl)c2)c1 (stereo unspecified) | 339 | -13.6% (inactive) | -326% (inactive) | 182% | 0.0823 | -0.754 | 0.354 | 11.3% (inactive) | -0.436 (inactive) | -5.7e-05 (inactive) | 0.00508 (inactive) | inactive | 1.66% (inactive) |
| CN1CCN(c2nc(C(N)=O)cc(-c3ccccc3)n2)CC1 | 400 | -6.4% (inactive) | 14% (inactive) | 98.8% | 1.22 | -2.25 | 0.112 | 7.83% (inactive) | -0.498 (inactive) | -3.9e-05 (inactive) | 0.00569 (inactive) | inactive | 18.8% (inactive) |
| CSc1nc2sc3c(c2c(=O)n1C1CCCCC1)CCN(C)C3 | 563 | 1.3% (inactive) | -69.6% (inactive) | 107% | 0.231 | 0.631 | -1.25 | 9.82% (inactive) | -0.375 (inactive) | -2.1e-06 (inactive) | 0.00516 (inactive) | inactive | -15.6% (inactive) |
| CC1(C)Cc2c(c(N3CCOCC3)nc3snc(N)c23)CO1 | 554 | -1.3% (inactive) | -78.1% (inactive) | 140% | 0.144 | -0.616 | 0.222 | 1.48% (inactive) | -0.281 (inactive) | -1.1e-05 (inactive) | 0.00566 (inactive) | inactive | 22.3% (inactive) |
| COc1ccc2c(c1OC)C(=O)N1c3ccccc3C(=O)N(c3ccccc3)C21 (stereo unspecified) | 475 | -9.6% (inactive) | -84.9% (inactive) | 169% | 0.407 | -0.0149 | -0.273 | 2.46% (inactive) | -0.319 (inactive) | -5.5e-06 (inactive) | 0.00449 (inactive) | inactive | 3.79% (inactive) |
| N#Cc1c(-c2ccccc2Cl)cc(C2CC2)nc1N | 577 | -16.2% (inactive) | -31.3% (inactive) | 172% | 0.235 | -0.47 | 0.466 | -2.47% (inactive) | -0.415 (inactive) | -2.4e-05 (inactive) | 0.00637 (inactive) | inactive | -9.3% (inactive) |
| COC(=O)c1n[nH]c2ccccc12 | 323 | 0.5% (inactive) | -157% (inactive) | 119% | -0.132 | 0.244 | -1.14 | -0.624% (inactive) | -0.287 (inactive) | -1.1e-05 (inactive) | 0.00523 (inactive) | inactive | 17.4% (inactive) |
